Measured values pooled from the literature.
Protocols differ between the studies behind these lines.
Target: Cannabinoid receptor 1 (CNR1, Homo sapiens, UniProt P21554)

Structure (SMILES) | observed | mode | method | notes | endpoint | result
Cc1ccc(OC(C)(C)C(=O)N[C@@H](C)[C@@H](Cc2ccc(OCCF)cc2)c2cccc(C#N)c2)nc1 | ligand displacement |  | radioligand |  | Ki | 0.1 nM
CCOC(=O)C(CCCOC)NC(=O)c1ccc(C2CC2)c(Cc2ccc(F)cc2)n1 (centres unmarked) | ligand displacement |  | radioligand | cell membranes | Ki | 99 nM
CCCc1cc(O)c2c(c1)OC(C)(C)[C@@H]1CCC(C)=C[C@@H]21 | ligand displacement |  | radioligand | cell membranes | Ki | 22 nM
Cc1c(C(=O)N2CCC(C(N)=O)(c3ccccc3)CC2)nn(-c2ccc(Cl)cc2Cl)c1-c1ccc(Cl)cc1 | calcium signal | antagonist |  |  | Kb | 0.4 nM
CCOC(=O)C(CC)(CCCSCCOCCOCCOCCNC(=O)OC(C)(C)C)NC(=O)c1ccc(C2CC2)c(Cc2ccc(F)cc2)n1 (centres unmarked) | ligand displacement |  | radioligand | cell membranes | Ki | 589 nM
CC1(C)C(C(=O)c2cn(CCCCCF)c3ccccc23)C1(C)C | GTPγS binding | agonist | radiometric | cell membranes | EC50 | 159 nM
CCCCCn1nc(C(=O)N[C@H](C(N)=O)C(C)C)c2ccccc21 | calcium signal | agonist |  |  | EC50 | 3.63 nM
CCCCC/C=C\C/C=C\C/C=C\C/C=C\CCCC(=O)N[C@H](C)CO | ligand displacement |  | radioligand | cell membranes | Ki | 19.8 nM
CCCCCc1cc2c(c(O)c1C(=O)O)C1C=C(C)CCC1C(C)(C)O2 (centres unmarked) | ligand displacement |  | radioligand | cell membranes | Ki | 1290 nM
C/C(N)=N\C(=N/S(=O)(=O)c1ccc(C(F)(F)F)cc1)N1C[C@H](c2ccccc2)C(c2ccc(Cl)cc2)=N1 | ligand displacement |  | radioligand |  | Ki | 1.2 nM
CCCCCc1cc(O)c(C/C=C(\C)CCC=C(C)C)c(O)c1 | ligand displacement |  | radioligand | cell membranes | Ki | 3090 nM
CCOC(=O)C(CC)(CCCSCCOCCOCCNc1ccc([N+](=O)[O-])c2nonc12)NC(=O)c1ccc(C2CC2)c(Cc2ccc(F)cc2)n1 (racemic) | ligand displacement |  | radioligand | cell membranes | Ki | 383 nM
CCCCCc1cc(O)c2c(c1)OC(C)(C)[C@@H]1CC=C(C)[C@H](O)[C@@H]21 | ligand displacement |  | radioligand | cell membranes | Ki | 31 nM
CCOC(=O)[C@H](CSC)NC(=O)c1ccc(C2CC2)c(Cc2ccc(F)cc2)n1 | ligand displacement |  | radioligand | cell membranes | Ki | 19 nM
